Test results from ChEMBL document CHEMBL1137811, “Four new bromotryptamine derivatives from the marine bryozoan Flustra foliacea” (J Nat Prod, 2002).
The source made the active and inactive calls. The calls are words filed in the database; no cut-off is given here.

Key:
Type in all cases: cell-based
Conditions in all cases: Oocyte
[1] = biological target: Potassium voltage-gated channel subfamily A member 1 (Rattus norvegicus) (UniProt P10499); experiment: Blockade of voltage-activated rat Kv1.1 potassium channel expressed in Xenopus laevis oocytes assessed as effect on evoked current upto 10 uM by two-electrode voltage clamp method
Chain of Potassium voltage-gated channel subfamily A member 1 (Rattus norvegicus) (P10499 whole entry): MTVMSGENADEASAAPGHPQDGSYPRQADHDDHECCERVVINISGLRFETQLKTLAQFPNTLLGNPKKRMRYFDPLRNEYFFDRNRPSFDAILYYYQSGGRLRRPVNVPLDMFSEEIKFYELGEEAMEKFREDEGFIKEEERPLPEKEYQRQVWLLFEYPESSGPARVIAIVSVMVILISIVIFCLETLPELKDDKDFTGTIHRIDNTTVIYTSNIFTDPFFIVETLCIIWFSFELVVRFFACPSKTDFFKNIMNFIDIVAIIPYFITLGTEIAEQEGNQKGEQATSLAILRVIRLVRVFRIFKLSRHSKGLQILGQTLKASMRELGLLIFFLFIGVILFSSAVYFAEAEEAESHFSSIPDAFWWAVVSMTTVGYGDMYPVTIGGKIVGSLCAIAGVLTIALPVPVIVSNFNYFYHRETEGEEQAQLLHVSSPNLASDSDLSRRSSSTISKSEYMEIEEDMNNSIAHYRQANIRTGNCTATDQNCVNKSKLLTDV
In short: (§1)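 Channels expressed in Xenopus laevis oocytes from injected cRNA (rat Kv1.1, rat Kv1.4 or rat brain type II Na channel), incubated 1-5 days. Vitelline membrane removed. Two-electrode voltage clamp, whole-cell currents; 2 M KCl electrodes, 0.6-1.0 MΩ. Filtered 1 kHz, sampled 4 kHz, P/n leak subtraction. Bath: frog Ringer's, pH 7.2. Compounds from DMSO stock, final up to 10 μM in bath; DMSO-only control.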

[2] = biological target: Potassium voltage-gated channel subfamily A member 4 (Rattus norvegicus) (UniProt P15385); experiment: Blockade of voltage-activated rat Kv1.4 potassium channel expressed in Xenopus laevis oocytes assessed as effect on evoked current upto 10 uM by two-electrode voltage clamp method; in short: as §1
Chain of Potassium voltage-gated channel subfamily A member 4 (Rattus norvegicus) (P15385 whole entry): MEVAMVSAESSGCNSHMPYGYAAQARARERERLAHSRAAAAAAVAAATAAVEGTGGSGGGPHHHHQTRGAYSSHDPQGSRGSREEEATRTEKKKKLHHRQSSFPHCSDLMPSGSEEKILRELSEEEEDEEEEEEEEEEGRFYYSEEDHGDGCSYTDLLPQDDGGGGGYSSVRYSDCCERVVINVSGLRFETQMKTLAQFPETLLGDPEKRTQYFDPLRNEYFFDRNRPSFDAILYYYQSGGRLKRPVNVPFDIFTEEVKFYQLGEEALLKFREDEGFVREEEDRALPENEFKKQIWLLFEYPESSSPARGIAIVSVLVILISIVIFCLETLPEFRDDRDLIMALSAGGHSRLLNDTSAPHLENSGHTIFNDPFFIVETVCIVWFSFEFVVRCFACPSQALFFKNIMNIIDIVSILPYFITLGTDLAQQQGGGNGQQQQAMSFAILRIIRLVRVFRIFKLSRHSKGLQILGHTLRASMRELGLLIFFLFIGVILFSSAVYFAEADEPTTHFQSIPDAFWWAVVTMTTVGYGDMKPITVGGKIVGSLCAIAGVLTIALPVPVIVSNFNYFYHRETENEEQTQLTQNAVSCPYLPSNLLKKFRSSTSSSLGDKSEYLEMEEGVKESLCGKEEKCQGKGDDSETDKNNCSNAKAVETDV

[3] = biological target: Sodium channel protein type 2 subunit alpha (Rattus norvegicus) (UniProt P04775); experiment: Blockade of voltage-activated rat brain Nav1.2 sodium channel type 2 channel expressed in Xenopus laevis oocytes assessed as effect on evoked current by two-electrode voltage clamp method; in short: as §1
Chain of Sodium channel protein type 2 subunit alpha (Rattus norvegicus) (P04775 whole entry, looked up): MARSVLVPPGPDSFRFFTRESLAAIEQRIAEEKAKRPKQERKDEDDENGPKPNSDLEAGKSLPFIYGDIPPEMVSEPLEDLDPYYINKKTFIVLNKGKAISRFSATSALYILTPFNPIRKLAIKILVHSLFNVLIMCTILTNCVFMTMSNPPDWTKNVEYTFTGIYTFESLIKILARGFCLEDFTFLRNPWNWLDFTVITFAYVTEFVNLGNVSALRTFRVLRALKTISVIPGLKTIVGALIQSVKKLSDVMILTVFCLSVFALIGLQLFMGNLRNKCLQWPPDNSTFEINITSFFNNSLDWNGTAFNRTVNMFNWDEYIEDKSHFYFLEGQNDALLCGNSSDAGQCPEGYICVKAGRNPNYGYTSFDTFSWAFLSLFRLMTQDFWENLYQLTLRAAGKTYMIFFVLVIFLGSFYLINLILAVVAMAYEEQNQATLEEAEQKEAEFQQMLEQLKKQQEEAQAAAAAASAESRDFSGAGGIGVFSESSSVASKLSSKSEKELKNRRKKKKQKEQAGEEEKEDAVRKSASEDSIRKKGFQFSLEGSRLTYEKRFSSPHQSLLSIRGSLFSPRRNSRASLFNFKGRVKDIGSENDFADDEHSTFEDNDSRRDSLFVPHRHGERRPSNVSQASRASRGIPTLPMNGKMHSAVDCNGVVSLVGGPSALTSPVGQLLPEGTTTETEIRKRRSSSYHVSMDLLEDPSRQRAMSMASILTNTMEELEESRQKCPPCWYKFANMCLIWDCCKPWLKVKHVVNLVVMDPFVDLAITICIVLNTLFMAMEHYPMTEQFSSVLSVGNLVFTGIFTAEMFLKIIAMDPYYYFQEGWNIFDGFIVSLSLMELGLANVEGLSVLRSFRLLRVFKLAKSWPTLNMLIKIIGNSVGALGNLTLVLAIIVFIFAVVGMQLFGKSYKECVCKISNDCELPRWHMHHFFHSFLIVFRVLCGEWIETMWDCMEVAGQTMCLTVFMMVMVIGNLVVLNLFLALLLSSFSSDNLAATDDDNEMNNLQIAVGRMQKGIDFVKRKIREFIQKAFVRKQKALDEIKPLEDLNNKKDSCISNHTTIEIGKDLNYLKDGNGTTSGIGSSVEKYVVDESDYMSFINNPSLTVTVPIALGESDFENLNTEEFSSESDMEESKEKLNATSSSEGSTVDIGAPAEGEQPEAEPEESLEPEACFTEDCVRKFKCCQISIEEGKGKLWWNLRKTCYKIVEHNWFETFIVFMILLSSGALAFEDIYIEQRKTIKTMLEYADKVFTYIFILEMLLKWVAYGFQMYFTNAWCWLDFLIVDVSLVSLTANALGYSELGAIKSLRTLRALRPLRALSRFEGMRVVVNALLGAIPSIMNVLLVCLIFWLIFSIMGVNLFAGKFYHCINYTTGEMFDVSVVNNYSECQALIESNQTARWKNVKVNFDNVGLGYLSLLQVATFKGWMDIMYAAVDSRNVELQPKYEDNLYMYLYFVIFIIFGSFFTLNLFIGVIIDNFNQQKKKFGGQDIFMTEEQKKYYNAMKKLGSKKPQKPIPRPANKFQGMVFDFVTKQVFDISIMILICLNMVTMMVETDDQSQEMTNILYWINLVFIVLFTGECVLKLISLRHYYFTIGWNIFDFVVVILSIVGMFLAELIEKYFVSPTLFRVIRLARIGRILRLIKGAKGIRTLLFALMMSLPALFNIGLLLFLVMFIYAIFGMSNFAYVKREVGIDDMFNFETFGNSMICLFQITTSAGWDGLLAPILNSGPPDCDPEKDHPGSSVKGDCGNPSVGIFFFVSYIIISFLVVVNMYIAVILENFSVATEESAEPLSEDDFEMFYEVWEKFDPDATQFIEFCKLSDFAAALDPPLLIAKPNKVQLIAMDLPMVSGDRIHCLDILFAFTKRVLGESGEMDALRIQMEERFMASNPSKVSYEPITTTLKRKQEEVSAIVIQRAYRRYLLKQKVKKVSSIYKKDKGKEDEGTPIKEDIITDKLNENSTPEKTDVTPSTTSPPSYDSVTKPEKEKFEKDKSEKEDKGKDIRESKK

SMILES	Activity [1]	Activity [2]	Activity [3]
C=CC(C)(C)c1[nH]c2cc(Br)ccc2c1CCNC	inactive	inactive	inactive
C=CC(C)(C)[C@@]12CCN(C)C1=Nc1cc(Br)ccc12	inactive	inactive	inactive
C=CC(C)(C)[C@@]12CCN(C)[C@@H]1N(CC=C(C)C)c1cc(Br)ccc12	inactive	inactive	inactive
C=CC(C)(C)[C@@]12CCN(C)[C@@H]1Nc1cc(Br)ccc12	inactive	inactive	inactive
